Activity calls are given as the source filed them. The calls are words filed in the database; no cut-off is given here.
How the values were obtained:
[1] = species: Rattus norvegicus; experiment: Reversal of scopolamine-induced memory loss in Wistar rat assessed as reduction of number of mistakes relative to control; assay type: functional
In short: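 Passive avoidance step-down task run on male Wistar rats, 200–250 g, n = 8, with scopolamine-induced memory loss. Mistakes were counted. The dose range tested was 0.05–0.2 mg/kg, and 0.1 mg/kg was used in the in vivo studies.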

[2] = species: Rattus norvegicus; experiment: Reversal of scopolamine-induced learning impairment and memory loss in Wistar rat on elevated plus maze assessed as transfer latency time on day 1 relative to control; assay type: functional
In short: (§1)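 Elevated plus maze, male Wistar rats. Scopolamine alone or with compound was given 30 min before a 90 s exploration, and saline 0.9% was given to controls. Transfer latency from the open-arm end to a closed arm was timed on day 1, then retested in the same animals on day 2. Mean ± SEM.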

[3] = species: Rattus norvegicus; experiment: Reversal of scopolamine-induced learning impairment and memory loss in Wistar rat on elevated plus maze assessed as transfer latency time on day 2 relative to control; assay type: functional; in short: as §1
[4] = species: Rattus norvegicus; experiment: Effect on scopolamine-induced spartial working memory loss in Wistar rat on Y maze assessed as alteration behavior; assay type: functional
In short: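 Y maze, male Wistar rats, 200–250 g. Compound plus scopolamine was given 30 min before free exploration. Arm entries were recorded visually. Alternation was scored as successive entries into all three arms over overlapping triplets. Percent alternation = actual alternations / (total entries − 2) × 100.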

[5] = target: T1, Muscarinic acetylcholine receptor M1 (Rattus norvegicus, UniProt P08482); experiment: Displacement of [3H]QNB from muscarinic M1 receptor Wistar rat cortex synaptosomal membrane
T1 sequence (P08482 whole entry): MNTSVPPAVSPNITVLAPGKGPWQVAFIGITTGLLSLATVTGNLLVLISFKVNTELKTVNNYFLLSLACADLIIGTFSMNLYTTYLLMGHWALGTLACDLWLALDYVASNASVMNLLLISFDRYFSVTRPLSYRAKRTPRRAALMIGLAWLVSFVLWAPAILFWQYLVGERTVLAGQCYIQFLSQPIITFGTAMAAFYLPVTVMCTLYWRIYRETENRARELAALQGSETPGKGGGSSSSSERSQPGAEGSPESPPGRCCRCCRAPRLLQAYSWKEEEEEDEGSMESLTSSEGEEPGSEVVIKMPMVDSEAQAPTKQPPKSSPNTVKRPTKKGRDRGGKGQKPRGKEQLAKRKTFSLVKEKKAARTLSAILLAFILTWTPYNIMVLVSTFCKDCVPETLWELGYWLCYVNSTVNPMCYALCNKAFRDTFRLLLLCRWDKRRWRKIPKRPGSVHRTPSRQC
In short: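 Male Wistar rat cortex synaptosomal membranes were prepared in Tris–HCl 50 mmol/L pH 7.4 with 0.32 mol/L sucrose, spun at 1000g then 32,000g at 4 °C, and resuspended in 50 mmol/L phosphate buffer pH 7.4 with MgCl2. Membrane protein was incubated with 0.2 nM [3H]QNB and displacer for 2 h at 37 °C, then GF/B filtered and counted by scintillation. IC50 and Ki were obtained by curve analysis.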

[6] = tested on: Cortex; experiment: Stimulation of (1,4,5)-trisphosphate formation in Wistar rat cerebral cortex relative to basal; assay type: functional; design: concentration or dose not given beside the values
In short: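 Rat cerebral cortex slices were labelled with [3H]myoinositol, then stimulated with compound at 1–500 µmol/l. Basal IP3 was measured, and acetylcholine iodide served as the reference stimulus. [3H]IP3 formed was counted by liquid scintillation. Values are mean and SD of three experiments, each run in duplicate.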

IC50 [5] [µM]	Ki [5] [µM]	Compound	Activity [1]	Activity [2]	Activity [3]	Activity [4] [%]	Activity [6] [%]
31	7	CN1CCC=C(C2CN(C(=S)Nc3ccc(F)cc3)CCO2)C1 (centres undefined)	11	Active	Active	61	155
362	98	COc1ccccc1NC(=S)N1CCOC(C2=CCCN(C)C2)C1 (centres undefined)	–	–	–	–	100
67	15	CN1CCC=C(C2CN(C(=S)Nc3ccccc3F)CCO2)C1 (centres undefined)	Active	–	–	58	129
–	–	CC(=O)OCC[N+](C)(C)C [ACETYLCHOLINE]	–	–	–	–	268
515	214	CN1CCC=C(C2CN(C(=S)Nc3ccccc3Cl)CCO2)C1 (centres undefined)	–	60 s	43 s	–	100
15	4	COc1ccc(NC(=S)N2CCOC(C3=CCCN(C)C3)C2)cc1 (centres undefined)	10	Active	Active	60	178
112	31	CN1CCC=C(C2CN(C(=S)Nc3ccc(Cl)cc3Cl)CCO2)C1 (centres undefined)	Active	–	–	–	116
1.2	0.31	CN1CCC=C(C2CN(C(=S)Nc3ccc(Cl)cc3)CCO2)C1 (centres undefined)	10	34 s	9 s	64	216
153	49	CN1CCC=C(C2CN(C(=S)Nc3ccccc3)CCO2)C1 (centres undefined)	–	–	–	–	101
120	41	COc1cccc(NC(=S)N2CCOC(C3=CCCN(C)C3)C2)c1 (centres undefined)	Active	–	–	–	106
236	85	CN1CCC=C(C2CN(C(=S)Nc3cccc(Cl)c3)CCO2)C1 (centres undefined)	–	–	–	–	103
